From ChEMBL document CHEMBL4610039, “Design, synthesis and apoptosis-related antiproliferative activities of chelidonine derivatives” (Bioorg Med Chem Lett, 2020)
Active and inactive are the calls of the source. The rule behind the calls is not given here.

Assays:
K562 [1] = assay: Induction of apoptosis in human K562 cells assessed as reduction in clusterin protein expression after 24 hrs by chemiluminescence based protein array analysis; format: functional, cell-based
How it was run: (§1)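 K562 cells were treated for 24 h, then proteins were extracted and run on a human apoptosis protein array. Chemiluminescent signals were detected with a digital imaging system.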

K562 [2] = assay: Induction of mitochondrial membrane potential loss in human K562 cells assessed as cell population with mitochondrial membrane potential collapse at 0.55 uM after 48 hrs by JC1 staining-based flow cytometry analysis (reference value: 7.04%); format: functional
K562 [3] = assay: Induction of apoptosis in human K562 cells assessed as necrotic cells at 0.55 uM after 48 hrs by annexin V-FITC/propidium iodide staining based flow cytometry (reference value: 0.78%); format: functional
K562 [4] = assay: Induction of cell cycle arrest in human K562 cells assessed as accumulation at S phase at 1.10 uM after 72 hrs by propidium iodide staining based flow cytometry (reference value: 35.68%); format: functional
How it was run: (§2)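 For cell cycle, K562 cells were treated 72 h at 0, 0.55, 1.10 or 2.20 μM, with a solvent control. Cells were stained with PI and G1, S and G2/M fractions determined by flow cytometry.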

K562 [5] = assay: Induction of mitochondrial membrane potential loss in human K562 cells assessed as cell population with intact mitochondrial membrane potential at 1.10 uM after 48 hrs by JC1 staining-based flow cytometry analysis (reference value: 92.94%); format: functional
HCT-116 = assay: Antiproliferative activity against human HCT116 cells assessed as reduction in cell growth after 72 hrs by MTT assay; format: functional, cell-based; details: HCT-116, 72 h
How it was run: (§3)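 Human HepG2, MCF-7, HCT-116 and K562 tumour cells plus normal L-02 hepatocytes and PBMCs were exposed to compounds for 72 h and growth was read by MTT. 5-Fu served as positive control. IC50 is the concentration inhibiting 50% of cell growth, given as mean ± standard deviation of three independent experiments.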

K562 [6] = assay: Induction of cell cycle arrest in human K562 cells assessed as accumulation at G2/M phase at 1.10 uM after 72 hrs by propidium iodide staining based flow cytometry (reference value: 8.19%); format: functional; how it was run: as §2
K562 [7] = assay: Induction of apoptosis in human K562 cells assessed as increase in Bad protein expression after 24 hrs by chemiluminescence based protein array analysis; format: functional, cell-based; how it was run: as §1
K562 [8] = assay: Induction of morphological changes in human K562 cells assessed as nuclear rupture at 0.55 to 2.20 uM after 48 hrs by Hoechst 33258 staining based fluorescence microscopic analysis; format: functional, cell-based
How it was run: (§4)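 After 48 h exposure at 0, 0.55, 1.10 or 2.20 μM, K562 cells were stained with Hoechst 33258. Nuclear morphology, including chromatin aggregation and nuclear rupture, was examined by fluorescence microscopy.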

K562 [9] = assay: Induction of mitochondrial membrane potential loss in human K562 cells assessed as cell population with mitochondrial membrane potential collapse at 2.20 uM after 48 hrs by JC1 staining-based flow cytometry analysis (reference value: 7.04%); format: functional
K562 [10] = assay: Induction of apoptosis in human K562 cells assessed as reduction in survivin level after 24 hrs by chemiluminescence based protein array analysis; format: functional, cell-based; how it was run: as §1
K562 [11] = assay: Induction of cell cycle arrest in human K562 cells assessed as accumulation at S phase after 72 hrs by propidium iodide staining based flow cytometry; format: functional; how it was run: as §2
K562 [12] = assay: Induction of apoptosis in human K562 cells assessed as early apoptotic cells at 1.10 uM after 48 hrs by annexin V-FITC/propidium iodide staining based flow cytometry (reference value: 2.23%); format: functional
L02 = assay: Antiproliferative activity against human L02 cells assessed as reduction in cell growth after 72 hrs by MTT assay; format: functional, cell-based; details: L02, 72 h; how it was run: as §3
[13] = Drug metabolism assessed as nitric oxide release after 210 mins; format: physicochemical; details: 3.5 h
How it was run: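 NO released from the NO-donating derivatives was measured over time up to 210 min by Griess assay.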

K562 [14] = assay: Induction of apoptosis in human K562 cells assessed as late apoptotic cells at 1.10 uM after 48 hrs by annexin V-FITC/propidium iodide staining based flow cytometry (reference value: 0.73%); format: functional
K562 [15] = assay: Induction of cell cycle arrest in human K562 cells assessed as accumulation at S phase at 0.55 uM after 72 hrs by propidium iodide staining based flow cytometry (reference value: 35.68%); format: functional; how it was run: as §2
K562 [16] = assay: Induction of apoptosis in human K562 cells assessed as reduction in bcl-xl protein expression after 24 hrs by chemiluminescence based protein array analysis; format: functional, cell-based; how it was run: as §1
K562 [17] = assay: Induction of cell cycle arrest in human K562 cells assessed as accumulation at G1 phase at 0.55 uM after 72 hrs by propidium iodide staining based flow cytometry (reference value: 56.13%); format: functional; how it was run: as §2
MCF7 = assay: Antiproliferative activity against human MCF7 cells assessed as reduction in cell growth after 72 hrs by MTT assay; format: functional, cell-based; details: MCF7, 72 h; how it was run: as §3
K562 [18] = assay: Induction of cell cycle arrest in human K562 cells assessed as accumulation at S phase at 2.20 uM after 72 hrs by propidium iodide staining based flow cytometry (reference value: 35.68%); format: functional; how it was run: as §2
K562 [19] = assay: Induction of apoptosis in human K562 cells assessed as viable cells at 2.20 uM after 48 hrs by annexin V-FITC/propidium iodide staining based flow cytometry (reference value: 96.26%); format: functional; details: K562, 48 h, read-out: Activity
K562 [20] = assay: Induction of apoptosis in human K562 cells assessed as necrotic cells at 2.20 uM after 48 hrs by annexin V-FITC/propidium iodide staining based flow cytometry (reference value: 0.78%); format: functional
K562 [21] = assay: Induction of apoptosis in human K562 cells assessed as viable cells at 1.10 uM after 48 hrs by annexin V-FITC/propidium iodide staining based flow cytometry (reference value: 96.26%); format: functional; details: K562, 48 h, read-out: Activity
K562 [22] = assay: Induction of morphological changes in human K562 cells assessed as chromatin aggregation at 0.55 to 2.20 uM after 48 hrs by Hoechst 33258 staining based fluorescence microscopic analysis; format: functional, cell-based; how it was run: as §4
K562 [23] = assay: Induction of mitochondrial membrane potential loss in human K562 cells assessed as cell population with intact mitochondrial membrane potential at 0.55 uM after 48 hrs by JC1 staining-based flow cytometry analysis (reference value: 92.94%); format: functional
K562 [24] = assay: Induction of apoptosis in human K562 cells assessed as reduction in catalase protein expression after 24 hrs by chemiluminescence based protein array analysis; format: functional, cell-based; how it was run: as §1
K562 [25] = assay: Induction of mitochondrial membrane potential loss in human K562 cells assessed as cell population with intact mitochondrial membrane potential at 2.20 uM after 48 hrs by JC1 staining-based flow cytometry analysis (reference value: 92.94%); format: functional
K562 [26] = assay: Induction of apoptosis in human K562 cells assessed as early apoptotic cells at 0.55 uM after 48 hrs by annexin V-FITC/propidium iodide staining based flow cytometry (reference value: 2.23%); format: functional
K562 [27] = assay: Induction of apoptosis in human K562 cells assessed as reduction in claspin level after 24 hrs by chemiluminescence based protein array analysis; format: functional, cell-based; how it was run: as §1
K562 [28] = assay: Antiproliferative activity against human K562 cells assessed as reduction in cell growth after 72 hrs by MTT assay; format: functional, cell-based; details: K562, 72 h; how it was run: as §3
K562 [29] = assay: Induction of mitochondrial membrane potential loss in human K562 cells after 48 hrs by JC1 staining-based flow cytometry analysis; format: functional, cell-based

CN1Cc2c(ccc3c2OCO3)[C@H]2[C@@H](OC(=O)CCCC(=O)OCC#CCOc3no[n+]([O-])c3S(=O)(=O)c3ccccc3)Cc3cc4c(cc3[C@H]21)OCO4
Activity (K562 [1]): Active
Activity (K562 [2]): 19.29%
Activity (K562 [3]): 1.69%
Activity (K562 [4]): 52.04%
Activity (K562 [5]): 71.34%
IC50 (HCT-116): 4.36 µM
Activity (K562 [6]): 6.69%
Activity (K562 [7]): Active
Activity (K562 [8]): Active
Activity (K562 [9]): 51.15%
Activity (K562 [10]): Active
Activity (K562 [11]): Dose-dependent effect
Activity (K562 [12]): 16.46%
IC50 (L02): 6.04 µM
Drug metabolism [13]: 30 µM
Activity (K562 [14]): 2.39%
Activity (K562 [15]): 41.89%
Activity (K562 [16]): Active
Activity (K562 [17]): 47.82%
IC50 (MCF7): 6.9 µM
Activity (K562 [18]): 59.72%
viability at 2.2 µM (K562 [19]): 45%
Activity (K562 [20]): 1.16%
viability at 1.1 µM (K562 [21]): 80.5%
Activity (K562 [22]): Active
Activity (K562 [23]): 80.71%
Activity (K562 [24]): Active
Activity (K562 [25]): 48.85%
Activity (K562 [26]): 6.49%
Activity (K562 [27]): Active
IC50 (K562 [28]): 1.12 µM
Activity (K562 [29]): Dose-dependent effect
